How the values were obtained:
T cell proliferation = conditions: in words; cited from earlier work
[1] = Isoaspartyl content of peptides; format: physicochemical; conditions: tested at 250 pmol
In short: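 Isoaspartate quantified by radiolabelled methyl incorporation using protein isoaspartyl methyltransferase and S-adenosyl-L-[methyl-3H]methionine, following the ISOQUANT kit protocol. Each peptide preparation was tested at 250 pmol. The manufacturer's standard gave an estimated 1,754 cpm per pmol. Batches had been stored frozen or at 4°C.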

type B T cells = assay: Type B T cell hybridomas, recognition; format: cell-based; conditions: none of the type B triggered up to the value
In short: (§1)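 IL-2 release assay: I-Ak-expressing M12.C3.F6 B lymphoma cells (5 × 104) were incubated with T cell hybridomas (5 × 104) and decreasing doses of antigen (native HEL or HEL 48–61 peptide) in MEM with 10% FCS for 18 h. Supernatants went to IL-2-dependent CTLL-2 cells cultured 40 h, with [3H]thymidine for the last 24 h.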

type A T cells = assay: Type A T cell hybridomas, recognition; format: cell-based; conditions: all type A T cells in Table 1
In short: as §1

[2] = batch RD (7/00), tryptic peptide from HEL
[3] = batch Abbt (6/98), commercial source

For “murine cytochrome c peptide, residues 90–104: murine cytochrome c peptide, residues 90–104 (ERADLIAYLKKATNE; UniProt P62897 91-105, looked up, fragment)”, the “T cell proliferation after immunization of mice” value (T cell proliferation) is given as “did not trigger T cell proliferation”.

Work on 46–61: tryptic peptide from HEL yielded a percentage of isoaspartyl [1, 2] of 0.9% and a pmol of isoaspartyl [1, 2] of 2.1 pmol.

With “HEL: HEL was purchased from Sigma-Aldrich” the “HEL concentration up to which none of the type B T cells were triggered” value (type B T cells) was over 10 µM and the “HEL concentration triggering all type A T cells” value (type A T cells) was about 0.1 µM.

In the case of “48–63: HEL peptide 48–63, batches 1387 and Abbt (commercial source) (DGSTDYGILQINSRWW; UniProt P00698 66-81, looked up, fragment)”, the percentage of isoaspartyl ([1]; batch 1387 (8/99)) is reported as 0.1%, the pmol of isoaspartyl ([1]; batch 1387 (8/99)) is reported as 0.3 pmol and the percentage of isoaspartyl [1, 3] is reported as 0 (0%). For the same substance, the pmol of isoaspartyl [1, 3] was 0 (0%) pmol.

From publication PMC2193507 (The Journal of Experimental Medicine, 2001)
